{"source": "paper PMC6677593", "about": "(Molecular cancer therapeutics, 2019)", "key": {"[1]": {"test_system": "MDA-MB-231 and BT-549 cells", "test": "Matrigel invasion chamber assay", "format": "cell-based, Human", "details": "EC359 25 nM, 22 h"}, "[2]": {"test_system": "TNBC PDX tumors", "test": "TNBC patient derived xenograft", "format": "in vivo, SCID mice", "details": "10 mg/kg/day s.c. 3 days/week"}, "[3]": {"details": "intraperitoneal and oral dosing"}, "[4]": {"test_system": "MDA-MB-231 and BT-549 cells", "details": "72 h"}, "[5]": {"test_system": "MDA-MB-231 xenograft tumors", "test": "MDA-MB-231 xenograft study", "format": "in vivo, athymic nude mice", "details": "5 mg/kg/day s.c. 3 days/week"}, "[6]": {"molecular_target": "Recombinant human LIF (Homo sapiens, UniProt P15018)", "sequence (P15018 23-202)": "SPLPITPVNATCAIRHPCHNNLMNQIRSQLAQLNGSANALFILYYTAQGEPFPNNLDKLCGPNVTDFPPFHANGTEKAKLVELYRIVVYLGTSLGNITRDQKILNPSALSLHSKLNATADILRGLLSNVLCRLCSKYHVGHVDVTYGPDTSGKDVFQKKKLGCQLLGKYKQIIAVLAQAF", "test": "Surface plasmon resonance", "format": "binding", "details": "SPR"}, "[7]": {"test_system": "ALDH+ (CSCs) and ALDH− (non CSCs) cells", "test": "Cell Titer-Glo viability of CSCs and non CSCs", "format": "cell-based, Human", "details": "3 days"}, "[8]": {"test_system": "LIFR downstream signaling in MDA-MB-231 and BT-549 cells", "test": "Western blotting of LIFR downstream signaling", "format": "cell-based, Human", "in_short": "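After 24 h serum starvation and 1 h pretreatment with test compound (100 nM), cells were stimulated for 10 min with LIF (MDA-MB-231, BT-549), or with OSM or CNTF at 10 ng (BT-549). For downstream kinases, cells were treated with 100 nM. Lysates were made in RIPA with protease/phosphatase inhibitors and blotted with ECL detection. p-STAT3 bands were quantified, normalized to total STAT3 and expressed as fold over control.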"}, "[9]": {"details": "rats"}, "[10]": {"details": "human"}, "[11]": {"test_system": "BT-549 cells", "test": "MTT cell viability assay on BT-549 cells", "format": "cell-based, Human", "details": "BT-549 model cells (Fig. 1B)"}, "[12]": {"details": "human", "remark": "listed apart in the source"}, "[13]": {"test_system": "MDA-MB-231 and SUM-159 cells", "test": "Clonogenic survival assay", "format": "cell-based, Human", "details": "EC359 20 nM"}, "[14]": {"molecular_target": "T1, GR (Homo sapiens, UniProt P04150)", "T1 sequence (P04150 1-777)": "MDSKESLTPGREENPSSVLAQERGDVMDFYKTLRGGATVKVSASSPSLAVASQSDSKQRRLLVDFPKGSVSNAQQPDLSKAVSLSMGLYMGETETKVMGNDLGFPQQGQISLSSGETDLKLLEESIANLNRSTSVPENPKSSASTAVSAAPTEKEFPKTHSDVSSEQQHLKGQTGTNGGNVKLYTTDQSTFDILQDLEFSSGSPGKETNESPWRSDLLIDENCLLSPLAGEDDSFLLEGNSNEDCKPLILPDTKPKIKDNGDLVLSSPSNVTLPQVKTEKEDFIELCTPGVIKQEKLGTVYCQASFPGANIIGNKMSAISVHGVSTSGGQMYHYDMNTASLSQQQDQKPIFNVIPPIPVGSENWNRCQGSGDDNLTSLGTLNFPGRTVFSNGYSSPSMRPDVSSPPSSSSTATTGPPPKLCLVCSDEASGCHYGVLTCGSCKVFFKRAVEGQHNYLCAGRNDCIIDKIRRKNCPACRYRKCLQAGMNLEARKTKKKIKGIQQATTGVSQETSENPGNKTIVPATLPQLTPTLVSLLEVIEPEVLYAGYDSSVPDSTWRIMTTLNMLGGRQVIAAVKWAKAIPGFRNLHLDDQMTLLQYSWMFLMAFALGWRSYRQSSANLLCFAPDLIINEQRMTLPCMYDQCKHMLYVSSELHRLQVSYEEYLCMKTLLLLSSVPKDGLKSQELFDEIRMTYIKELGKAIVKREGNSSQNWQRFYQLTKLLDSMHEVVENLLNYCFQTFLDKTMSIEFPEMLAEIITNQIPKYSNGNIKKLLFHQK", "test": "In vitro steroid receptor binding assays", "details": "receptor binding studies (Fig. 1C)"}, "[15]": {"test_system": "MDA-MB-231 and BT-549 cells", "test": "Annexin V/PI staining", "format": "cell-based, Human"}, "[16]": {"test_system": "TNBC cells (BT-549, SUM-159, MDA-MB-231, HCC1937, MDA-MB-468, HCC1806)", "test": "MTT cell viability assay in TNBC cells", "format": "cell-based, Human", "details": "read-out: IC50, cell viability of TNBC cells, 5 days"}, "[17]": {"test_system": "CSCs from MDA-MB-231 and BT-549 cells", "test": "Extreme limiting dilution assay", "format": "cell-based, Human", "details": "10 days", "in_short": "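ALDH+ CSCs were sorted by ALDEFLUOR flow cytometry and grown in supplemented MammoCult. They were seeded at 100, 50, 20, 10, 5 and 1 cells/well on ultra-low attachment plates with vehicle or test compound. After 10 days, wells with spheres were scored at each density, and stem cell frequency was estimated by ELDA analysis.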"}, "[18]": {"molecular_target": "CYP 2D6 (Homo sapiens, UniProt P10635)", "sequence (P10635 whole entry)": "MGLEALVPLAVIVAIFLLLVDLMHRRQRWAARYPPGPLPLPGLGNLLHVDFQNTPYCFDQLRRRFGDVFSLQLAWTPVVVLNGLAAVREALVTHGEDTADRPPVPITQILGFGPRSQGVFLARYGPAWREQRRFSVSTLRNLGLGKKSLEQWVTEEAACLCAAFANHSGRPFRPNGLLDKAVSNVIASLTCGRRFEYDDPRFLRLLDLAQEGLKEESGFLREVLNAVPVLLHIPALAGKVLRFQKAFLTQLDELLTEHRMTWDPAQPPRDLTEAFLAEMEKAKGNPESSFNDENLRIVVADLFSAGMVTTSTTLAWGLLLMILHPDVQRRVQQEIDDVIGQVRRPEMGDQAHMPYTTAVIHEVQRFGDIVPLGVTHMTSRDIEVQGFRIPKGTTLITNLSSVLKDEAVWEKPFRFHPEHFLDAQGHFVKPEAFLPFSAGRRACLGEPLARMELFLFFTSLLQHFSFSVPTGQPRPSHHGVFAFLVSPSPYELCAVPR"}, "[19]": {"test_system": "salmonella typhimurium strains TA98, TA100, TA1535, TA1537 and E.coli combo", "test": "Ames test", "details": "with and without metabolic activation, OECD guideline no.471"}, "[20]": {"test_system": "STAT3-Luc reporter in BT-549 and MDA-MB-231 cells", "test": "STAT3-luc reporter gene assay", "format": "cell-based, Human", "details": "BT-549, EC359 50 nM pretreatment 1 h", "in_short": "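MDA-MB-231 and BT-549 lines stably transduced with a STAT3-firefly luciferase reporter lentivirus were serum-starved for 24 h and pretreated with test compound (50 nM) for 1 h. They were then stimulated with LIF, CTF1, OSM or CNTF at indicated concentrations for 24 h. Lysates in passive lysis buffer were read by dual-luciferase luminescence; n=3.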"}, "[21]": {"details": "human", "remark": "listed apart in the source"}, "[22]": {"molecular_target": "T2, glucocorticoid receptor (GR) (Homo sapiens, UniProt P04150)", "T2 sequence (P04150 1-777)": "T1 sequence (P04150 1-777)", "test": "GR antagonism assay", "format": "biochemical", "details": "read-out: antagonism to GR"}}, "note": "pIC50: −log10 of the molar value. Like-named read-outs stand apart in the source and are kept apart here."}
{"smiles": "C#CC(F)(F)[C@]1(O)CC[C@H]2[C@@H]3CCC4=CC(=O)CCC4=C3[C@@H](c3ccc(-c4c(C)cc(C)cc4C)cc3)C[C@@]21C", "note": "[EC359]", "values": [{"measurement": "invasion potential", "setting": "[1]", "result": "significantly reduced"}, {"measurement": "body weight", "setting": "[2]", "result": "did not affected"}, {"measurement": "proliferating cells (Ki-67) in PDX tumors", "setting": "[2]", "result": "fewer proliferating cells"}, {"measurement": "tumor progression (tumor volume)", "setting": "[2]", "result": "significantly reduced"}, {"measurement": "bioavailability (PK)", "setting": "[3]", "result": "Good bioavailability"}, {"measurement": "caspase 3/7 activity", "setting": "[4]", "result": "significantly increased"}, {"measurement": "body weights of mice", "setting": "[5]", "result": "remained unchanged"}, {"measurement": "proliferating cells (Ki-67 positive cells) in tumors", "setting": "[5]", "result": "fewer proliferating cells"}, {"measurement": "tumor progression (tumor volume)", "setting": "[5]", "result": "significantly reduced"}, {"measurement": "activation of STAT3 target genes in tumors", "setting": "[5]; RT-qPCR", "result": "significant decrease"}, {"measurement": "binding to LIF", "setting": "[6]", "result": "binding to LIFR, but not LIF"}, {"measurement": "viability of ALDH+ and ALDH− cells", "setting": "[7]", "result": "similarly inhibited"}, {"measurement": "STAT3 activation by OSM and CNTF (phosphorylation)", "setting": "[8]; BT-549, EC359 100 nM 1 h, then OSM or CNTF 10 ng, 10 min", "result": "reduced"}, {"measurement": "LIF activation of STAT3 (phosphorylation)", "setting": "[8]; EC359 100 nM 1 h, then LIF 10 min, BT-549 and MDA-MB-231", "result": "substantially reduced"}, {"measurement": "AUC0-inf", "setting": "[9]; IV 5 mg/kg", "result": 15573.91, "unit": "ng·h/mL"}, {"measurement": "AUC0-last", "setting": "[9]; IV 5 mg/kg", "result": 15544.36, "unit": "ng·h/mL"}, {"measurement": "T½", "setting": "[9]; IV 5 mg/kg", "result": 3.86, "unit": "h"}, {"measurement": "mean C0", "setting": "[9]; IV 5 mg/kg", "result": 74669.11, "unit": "ng/mL"}, {"measurement": "AUC0-inf", "setting": "[9]; oral 10 mg/kg", "result": 3876.82, "unit": "ng·h/mL"}, {"measurement": "AUC0-last", "setting": "[9]; oral 10 mg/kg", "result": 3792.26, "unit": "ng·h/mL"}, {"measurement": "Tmax", "setting": "[9]; oral 10 mg/kg", "result": 2.67, "unit": "h"}, {"measurement": "mean Cmax", "setting": "[9]; oral 10 mg/kg", "result": 919.50, "unit": "ng/mL"}, {"measurement": "plasma protein binding", "setting": "[10]", "result": "high"}, {"measurement": "inhibitory activity in cell viability assay", "setting": "[11]", "result": "significant inhibitory activity on par with EC330"}, {"measurement": "plasma stability", "setting": "[12]", "result": "moderate"}, {"measurement": "colony formation ability", "setting": "[13]", "result": "significantly reduced"}, {"measurement": "affinity to GR", "setting": "[14]", "result": "lack of affinity"}, {"measurement": "Annexin V positive cells", "setting": "[15]", "result": "significantly increased"}, {"measurement": "pIC50", "setting": "[16]", "result": "7.30 to 8.00"}, {"measurement": "self renewal of CSCs", "setting": "[17]", "result": "significantly reduced"}, {"measurement": "CYP 2D6 inhibition", "setting": "[18]", "result": "inhibits 2D6"}, {"measurement": "mutagenicity (Ames test)", "setting": "[19]", "result": "non-mutagenic"}, {"measurement": "LIF stimulated STAT3 reporter activity", "setting": "[20]", "result": "inhibited"}, {"measurement": "OSM, CNTF and CTF1 mediated STAT3 activity", "setting": "[20]", "result": "blocked"}, {"measurement": "Metabolic stability", "setting": "[21]", "result": "moderate"}]}
{"smiles": "C#CC(F)(F)[C@]1(O)CC[C@H]2[C@@H]3CCC4=CC(=O)CCC4=C3[C@@H](c3ccc(C4CC4)cc3)C[C@@]21C", "note": "[EC330]", "values": [{"measurement": "pIC50", "setting": "[22]", "result": 7.10}]}
